From ChEMBL document CHEMBL3286182, “4-aminoquinolone piperidine amides: noncovalent inhibitors of DprE1 with long residence time and potent antimycobacterial activity” (J Med Chem, 2014)
pIC50: −log10 of the molar value. Values after ≈ are worked out from the molar mass of the structure shown. Active and inactive are the calls of the source. The rule behind the calls is not given here.

How the values were obtained:
[1] = Cmax in Wistar rat at 10 mg/kg, po; format: ADME, organism-based; set-up: dose 10 mg/kg, route oral; conditions: in vivo
Procedure, shortened: (§1)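 Male Wistar rats given a single dose, 2 mg/kg intravenously or 10 mg/kg orally. Plasma concentration followed over time, n = 2 per compound. Parameters taken from the plasma curves: C0 (iv), Cmax (oral), AUC0−∞, elimination half-life, plasma clearance, Vss and oral bioavailability.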

[2] = system: Mycolicibacterium smegmatis; experiment: Binding affinity to Mycobacterium smegmatis recombinant DprE1 assessed as half life
Procedure, shortened: (§2)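 Progress curves (fluorescence vs time) recorded at several inhibitor concentrations with 75 nM Msm DprE1 in the FAD/HRP/Amplex Red coupled assay, pH 8.5, 25 °C. A single-step reversible slow-binding model was fitted globally, with vs and vi fitted per concentration and koff and Kiapp shared. Half-life and residence time were derived from koff.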

[3] = Volume of distribution at steady state in Wistar rat at 2 mg/kg, iv; format: ADME, organism-based; set-up: dose 2 mg/kg, route intravenous; conditions: in vivo, read-out: Vdss; procedure, shortened: as §1
[4] = Clearance in Wistar rat at 2 mg/kg, iv; format: ADME, organism-based; set-up: dose 2 mg/kg, route intravenous; conditions: in vivo; procedure, shortened: as §1
[5] = AUC (0 to infinity) in Wistar rat at 2 mg/kg, iv; format: ADME, organism-based; set-up: dose 2 mg/kg, route intravenous, time infinity; conditions: plasma; procedure, shortened: as §1
[6] = system: Mycobacterium tuberculosis; experiment: Bactericidal activity against Mycobacterium tuberculosis H37Rv after 7 days relative to control; format: functional
[7] = system: Mycolicibacterium smegmatis; experiment: Ratio of IC50 for Mycobacterium smegmatis DprE1 Y321H mutant to IC50 for Mycobacterium smegmatis recombinant wild type DprE1
Procedure, shortened: (§3)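 Recombinant M. smegmatis DprE1 (thioredoxin-6His fusion), wild type or Y321H, 75 nM. Enzyme was preincubated 30 min in FAD assay mix: 50 mM glycylglycine pH 8.5, 200 mM potassium glutamate, 10 μM FAD, 0.002% Brij-35, 2% DMSO. Reaction was started with 300 μM farnesylphosphoryl-β-D-ribofuranose, 0.01 mg/mL HRP and 50 μM amplex red at 25 °C.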

[8] = system: Mycolicibacterium smegmatis; experiment: Antimicrobial activity against Mycobacterium smegmatis mc2155 at 100 uM; format: functional, organism-based; conditions: str. MC2 155
Escherichia coli [9] = experiment: Antimicrobial activity against Escherichia coli ARC523 at 100 uM; format: functional, organism-based
Procedure, shortened: (§4)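 Nonmycobacterial panel of Candida albicans, Gram-negative and Gram-positive pathogens.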

[10] = system: Mycobacterium tuberculosis; experiment: Antimycobacterial activity against Mycobacterium tuberculosis H37Rv at >MIC after 21 to 28 days; format: functional
[11] = system: Mycobacterium tuberculosis; experiment: Antimycobacterial activity against Mycobacterium tuberculosis over expressing InhA after 5 days by standard microdilution method; format: functional; conditions: 120 h
Pseudomonas aeruginosa [12] = experiment: Antimicrobial activity against Pseudomonas aeruginosa ARC546 at 100 uM; format: functional, organism-based; procedure, shortened: as §4
[13] = Solubility of the compound in 0.1 M phosphate buffer at pH 7.4 after 24 hrs by UV and MS analysis; format: physicochemical
[14] = Elimination half life in Wistar rat at 2 mg/kg, iv; format: ADME, organism-based; set-up: dose 2 mg/kg, route intravenous; conditions: in vivo, read-out: beta t1/2 (converted); procedure, shortened: as §1
[15] = Oral bioavailability in Wistar rat at 10 mg/kg; format: ADME, organism-based; conditions: in vivo; procedure, shortened: as §1
[16] = Initial plasma concentration in Wistar rat at 2 mg/kg, iv; format: ADME, organism-based; set-up: dose 2 mg/kg, route intravenous; procedure, shortened: as §1
Streptococcus pneumoniae = experiment: Antimicrobial activity against Streptococcus pneumoniae ARC548 at 100 uM; format: functional, organism-based; procedure, shortened: as §4
[17] = system: Mycolicibacterium smegmatis; experiment: Binding affinity to Mycobacterium smegmatis recombinant DprE1 assessed as residence time; procedure, shortened: as §2
[18] = AUC (0 to infinity) in Wistar rat at 10 mg/kg, po; format: ADME, organism-based; set-up: time infinity, dose 10 mg/kg, route oral; conditions: plasma; procedure, shortened: as §1
[19] = system: Mycobacterium tuberculosis; experiment: Antimycobacterial activity against Mycobacterium tuberculosis over expressing PimA after 5 days by standard microdilution method; format: functional; conditions: 120 h
Staphylococcus aureus = experiment: Antimicrobial activity against Staphylococcus aureus ARC517 at 100 uM; format: functional, organism-based; procedure, shortened: as §4
[20] = system: Mycobacterium tuberculosis; experiment: Antimycobacterial activity against Mycobacterium tuberculosis over expressing DprE1 after 5 days by standard microdilution method; format: functional; conditions: 120 h
Haemophilus influenzae [21] = experiment: Antimicrobial activity against Haemophilus influenzae ARC158 at 100 uM; format: functional, organism-based; procedure, shortened: as §4
[22] = system: Mycolicibacterium smegmatis; experiment: Binding affinity to Mycobacterium smegmatis recombinant DprE1 assessed as dissociation constant; procedure, shortened: as §2
[23] = Octanol-water partition coefficient, log D of the compound by shake-flask method; format: physicochemical
[24] = system: Mycobacterium tuberculosis; experiment: Bactericidal activity against Mycobacterium tuberculosis H37Rv after 3 days relative to control; format: functional
[25] = system: Mycolicibacterium smegmatis; experiment: Antimicrobial activity against Mycobacterium smegmatis ATCC 607 at 100 uM; format: functional, organism-based
[26] = Cytotoxicity against human A549 cells after 72 hrs by resazurin based fluorescence assay; format: cell-based; conditions: read-out: MIC
Procedure, shortened: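 Cytotoxicity read as MMIC, the MIC on the A549 cell line.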

[27] = system: Mycobacterium tuberculosis; experiment: Antimycobacterial activity against Mycobacterium tuberculosis H37Rv under hypoxic condition after 6 days by resazurin assay; format: functional; conditions: 144 h
[28] = Intrinsic clearance in rat cryopreserved hepatocytes assessed per 10^6 cells at 1 uM up to 120 mins by LC-MS/MS analysis; format: ADME, cell-based, Hepatocyte; conditions: read-out: CLH
Haemophilus influenzae [29] = experiment: Antimicrobial activity against Haemophilus influenzae ARC446 at 100 uM; format: functional, organism-based; procedure, shortened: as §4
[30] = Inhibition of Mycobacterium smegmatis DprE1 Y321H mutant using farnesylphosphoryl-beta-D-ribofuranose as substrate assessed as conversion of amplex red to resorufin after 30 mins; set-up: species or system Mycolicibacterium smegmatis; procedure, shortened: as §3
Candida albicans = experiment: Antimicrobial activity against Candida albicans ARC527 at 100 uM; format: functional, organism-based; procedure, shortened: as §4
[31] = Permeability of the compound from apical to basolateral side in human Caco2 cells; format: ADME, cell-based; conditions: Caco-2, read-out: permeability
[32] = system: Mycobacterium tuberculosis; experiment: Antimycobacterial activity against Mycobacterium tuberculosis over expressing TopA after 5 days by standard microdilution method; format: functional; conditions: 120 h
[33] = Fraction unbound in human plasma at 20 uM after 18 hrs by equilibrium dialysis method; format: ADME, cell-free
Klebsiella pneumoniae = experiment: Antimicrobial activity against Klebsiella pneumoniae ARC1865 at 100 uM; format: functional, organism-based; procedure, shortened: as §4
[34] = Inhibition of Mycobacterium smegmatis recombinant DprE1 using farnesylphosphoryl-beta-D-ribofuranose as substrate assessed as conversion of amplex red to resorufin after 30 mins; set-up: species or system Mycolicibacterium smegmatis
Procedure, shortened: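 Msm DprE1 (thioredoxin-6His fusion of Msm Rv3790) at 75 nM, preincubated 30 min with 10 μM FAD. Buffer: 50 mM glycylglycine pH 8.5, 200 mM potassium glutamate, 0.002% Brij-35, 2% DMSO, 25 °C. Started with 300 μM farnesylphosphoryl-β-D-ribofuranose, 0.01 mg/mL HRP and 50 μM Amplex Red.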

[35] = system: Mycobacterium tuberculosis; experiment: Antimycobacterial activity against Mycobacterium tuberculosis H37Rv after 5 days by standard microdilution method; format: functional; conditions: 120 h
[36] = Elimination half life in Wistar rat at 10 mg/kg, po; format: ADME, organism-based; set-up: dose 10 mg/kg, route oral; conditions: in vivo, read-out: beta t1/2 (converted); procedure, shortened: as §1
[37] = Intrinsic clearance in human liver microsomes at 1 uM up to 30 mins by LC-MS/MS analysis; format: ADME; conditions: read-out: CLH
Pseudomonas aeruginosa [38] = experiment: Antimicrobial activity against Pseudomonas aeruginosa ARC545 at 100 uM; format: functional, organism-based; procedure, shortened: as §4
[39] = molecular target: Voltage-gated inwardly rectifying potassium channel KCNH2 (Homo sapiens, UniProt Q12809); experiment: Inhibition of human ERG by medium-throughput electrophysiology
Chain of Voltage-gated inwardly rectifying potassium channel KCNH2 (Q12809 whole entry): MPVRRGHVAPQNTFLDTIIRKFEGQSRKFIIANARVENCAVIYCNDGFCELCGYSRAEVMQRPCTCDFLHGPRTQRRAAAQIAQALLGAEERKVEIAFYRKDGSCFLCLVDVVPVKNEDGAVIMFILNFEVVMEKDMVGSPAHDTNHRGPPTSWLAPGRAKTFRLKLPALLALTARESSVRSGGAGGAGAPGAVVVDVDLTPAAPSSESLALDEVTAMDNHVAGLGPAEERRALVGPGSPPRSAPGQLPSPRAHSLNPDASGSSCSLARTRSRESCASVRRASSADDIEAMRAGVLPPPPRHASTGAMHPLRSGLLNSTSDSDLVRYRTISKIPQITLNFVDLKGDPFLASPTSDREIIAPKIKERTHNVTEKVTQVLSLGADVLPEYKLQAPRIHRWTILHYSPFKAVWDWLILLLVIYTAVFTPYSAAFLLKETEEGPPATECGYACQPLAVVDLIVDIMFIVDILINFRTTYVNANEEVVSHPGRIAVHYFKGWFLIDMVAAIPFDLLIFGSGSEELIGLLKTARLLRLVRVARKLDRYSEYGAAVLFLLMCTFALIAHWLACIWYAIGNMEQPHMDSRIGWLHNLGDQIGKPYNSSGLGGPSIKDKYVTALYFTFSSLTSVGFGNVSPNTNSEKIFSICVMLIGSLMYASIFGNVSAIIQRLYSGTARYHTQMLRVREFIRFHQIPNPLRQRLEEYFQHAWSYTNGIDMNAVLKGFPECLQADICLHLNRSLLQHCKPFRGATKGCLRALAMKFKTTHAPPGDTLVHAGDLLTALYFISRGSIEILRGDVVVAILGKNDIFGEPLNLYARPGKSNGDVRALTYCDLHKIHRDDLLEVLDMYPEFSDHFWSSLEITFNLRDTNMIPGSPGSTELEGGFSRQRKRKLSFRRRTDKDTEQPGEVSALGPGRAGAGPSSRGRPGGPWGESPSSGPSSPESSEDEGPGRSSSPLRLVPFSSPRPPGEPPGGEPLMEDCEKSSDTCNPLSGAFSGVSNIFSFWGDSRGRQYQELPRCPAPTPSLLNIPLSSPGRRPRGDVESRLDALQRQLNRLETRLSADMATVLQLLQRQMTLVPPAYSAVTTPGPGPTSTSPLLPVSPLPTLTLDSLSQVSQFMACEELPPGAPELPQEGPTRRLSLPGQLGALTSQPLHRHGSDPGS

Escherichia coli [40] = experiment: Antimicrobial activity against Escherichia coli ARC524 at 100 uM; format: functional, organism-based; procedure, shortened: as §4
[41] = Permeability of the compound from basolateral to apical side in human Caco2 cells; format: ADME, cell-based; conditions: Caco-2, read-out: permeability

Cn1ncc(C(=O)N2CCC(Nc3cc(=O)[nH]c4cc(F)c(F)cc34)CC2)c1Cl
Cmax [1]: 20 nM | T1/2 [2]: 1.75 h | Vd [3]: 0.9 L/kg | clearance [4]: 34.4 mL/min/kg | AUC(0-inf) [5]: 1.2 µM·h | LCK [6]: 4 | fold change (FC) [7]: > 143 | Activity [8]: inactive | Activity (Escherichia coli [9]): inactive | MBC [10]: 0.8 µM (≈ 0.337 µg/mL) | MIC [11]: 0.4 µM (≈ 0.169 µg/mL) | Activity (Pseudomonas aeruginosa [12]): inactive | solubility at 24 h [13]: 26 µM (≈ 11 µg/mL) | half-life [14]: 0.5 h | bioavailability [15]: 0.3% | C0 [16]: 4900 nM | Activity (Streptococcus pneumoniae): inactive | TIME [17]: 2.53 h | AUC(0-inf) [18]: 0.04 µM·h | MIC [19]: 0.4 µM (≈ 0.169 µg/mL) | Activity (Staphylococcus aureus): inactive | MIC [20]: > 50 µM | Activity (Haemophilus influenzae [21]): inactive | Kdiss [22]: 0.00011 s⁻¹ | logD [23]: 2.2 | LCK [24]: 3 | Activity [25]: inactive | MCC at 72 h [26]: > 100 µM | IC80 [27]: > 100 µM | hepatocyte CLint at 1 µM [28]: 2.4 µL/min/1e6 cells | Activity (Haemophilus influenzae [29]): inactive | pIC50 [30]: < 5.00 | Activity (Candida albicans): inactive | Papp A→B [31]: 0.2 ×10⁻⁶ cm/s | MIC [32]: 0.4 µM (≈ 0.169 µg/mL) | fraction unbound at 18 h, 20 µM [33]: 0.4 | Activity (Klebsiella pneumoniae): inactive | pIC50 [34]: 8.22 | MIC [35]: 0.4 µM (≈ 0.169 µg/mL) | half-life [36]: 1.1 h | microsomal CLint at 1 µM [37]: 12.5 µL/min/mg | Activity (Pseudomonas aeruginosa [38]): inactive | pIC50 [39]: < 4.00 | Activity (Escherichia coli [40]): inactive | Papp B→A [41]: 11 ×10⁻⁶ cm/s
